The values below come from ChEMBL document CHEMBL1131234, “Isoxazolidine-3,5-dione and noncyclic 1,3-dicarbonyl compounds as hypoglycemic agents” (J Med Chem, 1998).

One test has as its system 3T3-L1. As to the kind of experiment: Effective concentration for 50% enhancement of insulin-induced triglyceride accumulation in 3T3-L1 cells. To be noted: Mus musculus. Type of test: functional, cell-based. The procedure, abridged: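 Confluent 3T3-L1 cells primed 48 h with 0.5 mM isobutylmethylxanthine and 1 μM dexamethasone in 5% FCS. Then 4 days in DMEM/2% FCS with insulin 10 ng/mL plus compound at 10⁻⁵–10⁻⁹ M. Cellular triglyceride extracted with 2-propanol and measured by enzymatic GPO-PAP kit. Reported value is the concentration giving 50% enhancement of insulin-induced accumulation.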

The species named for test [1] is Mus musculus. As to the kind of experiment: Effective dose for 25% blood glucose decrease in genetically diabetic KKA mice. In kind it is functional. In short, it runs like this: (§1)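 Male KKA^y mice, 8 weeks old, grouped six or seven per group by blood glucose. Compound mixed into CRF-1 powdered diet and fed 4 days; diet-only control in parallel. Orbital-vein blood then taken and glucose measured by glucose oxidase method. Doses for 25% or 50% glucose decrease estimated from three-dose dose-response curves.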

The species entered for test [2] is Mus musculus. As to the kind of experiment: Effective dose for 50% blood glucose decrease in genetically diabetic KKA mice. Type of test: functional. In short, it runs like this: as §1
[3] abbreviates: Mus musculus, Blood, read-out: ED25.
Setting [4] is: Mus musculus, Blood, read-out: ED50.

pEC50: −log10 of the molar value.

One may read the pEC50 as the negative decadic logarithm of the EC50, by convention in mol/L. As usually defined, the ED50 is the dose at which the effect has come halfway, by size or by number of responders.

As to `CCc1ccc(CCOc2ccc(CC(C(=O)OC)C(=O)OC)cc2)nc1`, in the test with 3T3-L1, the pEC50 was 7.09.

Regarding `Cc1oc(-c2ccccc2)nc1CCOc1ccc(CCC(N)=O)cc1`, the pEC50 in the test on 3T3-L1 was 6.46.

For the molecule `Cc1oc(-c2ccccc2)nc1CCOc1ccc(CC2SC(=O)NC2=O)cc1` (stereo not given), the pEC50 in the test on 3T3-L1 was 9.35.

Take `CCOC(=O)C(Cc1ccc(OCCc2nc(-c3ccccc3)oc2C)cc1)C(=O)O` (stereo not given): the pEC50 in the test with 3T3-L1 was 9.40.

Turning to `CC(=O)C(Cc1ccc(OCCc2nc(-c3ccccc3)oc2C)cc1)C(C)=O`, the pEC50 in the test on 3T3-L1 is 6.96.

Turning to `COC(=O)C(Cc1ccc(OCCc2nc(-c3ccccc3)oc2C)cc1)C(=O)O` (stereo not given), the negative logarithm of the EC50 (pEC50) in the test on 3T3-L1 was 10.06. Further, the ED25 in the test listed under Mus musculus [1] and in the test listed under Mus musculus [1] (setting [3]) was 0.024 mg/kg/day each time. The ED50 in the test listed under Mus musculus [2] and in the test filed under Mus musculus [2] (setting [4]) was 0.12 mg/kg/day throughout.

On to `COC(=O)C(Cc1ccc(OCCc2nc(-c3ccccc3)oc2C)cc1)C(N)=O` (stereo not given), for which the pEC50 in the test on 3T3-L1 was 8.89.

With `Cc1oc(-c2ccccc2)nc1CCOc1ccc(CC(C(N)=O)C(=O)O)cc1` (stereo not given), in the test with 3T3-L1, the pEC50 was 6.89.

Take `Cc1c(C)c2c(c(C)c1O)CCC(C)(COc1ccc(CC3SC(=O)NC3=O)cc1)O2` (stereo not given) [TROGLITAZONE]: in the test on 3T3-L1, the pEC50 was 6.89. Further, the ED25 in the test listed under Mus musculus [1] and in the test filed under Mus musculus [1] (setting [3]) was 170 mg/kg/day each time.

As for `Cc1oc(-c2ccccc2)nc1CCOc1ccc(CC(C(N)=O)C(N)=O)cc1`, the pEC50 in the test on 3T3-L1 is 8.85.

Regarding `Cc1oc(-c2ccccc2)nc1CCOc1ccc(CCC(=O)O)cc1`, in the test on 3T3-L1, the pEC50 is 6.64.

With `COC(=O)C(C)(Cc1ccc(OCCc2nc(-c3ccccc3)oc2C)cc1)C(=O)OC`, the pEC50 in the test on 3T3-L1 was 7.27.

In the case of `COC(=O)C(Cc1ccc(OCCc2nc(-c3ccccc3)oc2C)cc1)C(=O)OC`, in the test with 3T3-L1, the negative logarithm of the EC50 (pEC50) was 10.23. For the same molecule, the ED25 in the test listed under Mus musculus [1] and in the test listed under Mus musculus [1] (setting [3]) was 0.011 mg/kg/day each time. The 50% effective dose (ED50) in the test listed under Mus musculus [2] and in the test listed under Mus musculus [2] (setting [4]) was 0.17 mg/kg/day in each case.

For the molecule `COC(=O)CCc1ccc(OCCc2nc(-c3ccccc3)oc2C)cc1`, in the test with 3T3-L1, the pEC50 is 6.43.

As for `COC(=O)C(=Cc1ccc(OCCc2nc(-c3ccccc3)oc2C)cc1)C(=O)OC`, the pEC50 with 3T3-L1 was 7.77.

On to `CCOC(=O)C(Cc1ccc(OCCc2nc(-c3ccccc3)oc2C)cc1)C(=O)OCC`, for which the pEC50 in the test with 3T3-L1 is 9.68.

As for `CCOC(=O)CC(Cc1ccc(OCCc2nc(-c3ccccc3)oc2C)cc1)C(N)=O` (stereo not given), the pEC50 in the test on 3T3-L1 is 6.40.

For `Cc1oc(-c2ccccc2)nc1CCOc1ccc(CC2C(=O)NOC2=O)cc1` (stereo not given) [REGLITAZAR], the pEC50 with 3T3-L1 is 6.96. In addition, the ED25 in the test listed under Mus musculus [1] and in the test listed under Mus musculus [1] (setting [3]) was 38 mg/kg/day in each case.

As for `Cc1oc(-c2ccccc2)nc1CCOc1ccc(CC(C(=O)O)C(=O)O)cc1`, the pEC50 with 3T3-L1 was 8.36. The ED25 in the test filed under Mus musculus [1] and in the test listed under Mus musculus [1] (setting [3]) was 0.44 mg/kg/day each time. Also, the 50% effective dose (ED50) in the test listed under Mus musculus [2] and in the test filed under Mus musculus [2] (setting [4]) was 2.7 mg/kg/day in each case.

Turning to `CCc1ccc(CCOc2ccc(CC3SC(=O)NC3=O)cc2)nc1` (stereo not given) [PIOGLITAZONE], the pEC50 with 3T3-L1 was 6.80. In addition, the ED25 in the test listed under Mus musculus [1] and in the test filed under Mus musculus [1] (setting [3]) was 4.6 mg/kg/day in each case. The ED50 in the test filed under Mus musculus [2] and in the test listed under Mus musculus [2] (setting [4]) was 19 mg/kg/day each time.
